Key:
[1] = molecular target: T1, Phosphodiesterase 4 (Homo sapiens) (UniProt P27815+Q08499+Q07343+Q08493); experiment: Inhibitory activity towards cAMP phosphodiesterase isolated from rabbit lung.; type: protein assay; design: unit not given here; conditions: Oryctolagus cuniculus; target entry is the homologue from another species
Procedure, shortened: (§1)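 PDE prepared as previously described. Each 0.5 mL reaction held 25 µmol Tris-HCl (pH 7.5), 5 µmol MgCl2, 10-75 µg enzyme protein, 350 pmol [8-3H]cAMP (850 cpm/pmol), and at least seven inhibitor concentrations (0.5 µM to 5 mM). 5'-AMP formed was measured at three or more time points (3-12 min) to confirm linear rates. I50 was read graphically from % inhibition versus log inhibitor concentration.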

[2] = molecular target: T1, Phosphodiesterase 4 (Homo sapiens); experiment: Inhibitory activity towards cAMP phosphodiesterase isolated from bovine heart.; type: protein assay; design: unit not given here; conditions: Bos taurus; target entry is the homologue from another species; procedure, shortened: as §1
[3] = molecular target: T1, Phosphodiesterase 4 (Homo sapiens); experiment: Inhibitory activity towards cAMP Phosphodiesterase isolated from rabbit heart; type: protein assay; design: reference not given here; conditions: Oryctolagus cuniculus; target entry is the homologue from another species
Bos taurus [4] = species on record: Bos taurus; experiment: (§2) Inhibition of bovine brain cAMP Phosphodiesterase; design: unit not given here; procedure, shortened: as §1
[5] = Inhibition of bovine heart cAMP Phosphodiesterase; design: species or system Bos taurus
Procedure, shortened: as §1, with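 “Enzymes” for “PDE”, “described (beef heart, 14 units/mg; rabbit lung, 70 units/mg). The” for “described. Each”, “pH 7.5,” for “(pH 7.5),”, “5'-AMP” for “5'-AMP formed”, “vs” for “versus”, “log” for “log inhibitor”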

[6] = Inhibition of rabbit lung cAMP Phosphodiesterase; design: species or system Oryctolagus cuniculus; conditions: read-out: I50
Procedure, shortened: as §1, with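 “Enzymes” for “PDE”, “described (beef heart, 14 units/mg; rabbit lung, 70 units/mg). The” for “described. Each”, “pH 7.5,” for “(pH 7.5),”, “5'-AMP” for “5'-AMP formed”, “vs” for “versus”, “log” for “log inhibitor”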

Bos taurus [7] = species on record: Bos taurus
Bos taurus [8] = species on record: Bos taurus; remark: listed apart in the source
[9] = molecular target: T1, Phosphodiesterase 4 (Homo sapiens); experiment: as §2; conditions: Bos taurus; target entry is the homologue from another species; procedure, shortened: as §1

CCc1nc(C)nc2ccnn12
Activity [1]: 1.1
Activity [2]: 0.7

CSc1nc(SC)n2ncc(Br)c2n1
Activity [1]: 5
Activity [3]: 1.5

CCCCNc1nc(C)nc2cc(-c3ccccc3)nn12
Activity [1]: 11
Activity [2]: 1.7

CCc1nc(C)nc2cc(-c3ccccc3)nn12
Activity [1]: 21
Activity [2]: 4

CCc1nc(C)nc2c(-c3ccccc3)cnn12
Activity (Bos taurus [4]): 39
Activity [1]: 27
Activity [2]: 10

Cc1ncn2nc(-c3ccccc3)cc2n1
Activity (Bos taurus [4]): 49
Activity [1]: 25
Activity [2]: 3

CCc1nc(C)nc2cc(-c3ccc(OC)cc3)nn12
Activity [1]: 16
Activity [2]: 3

Cc1nc(C)n2nc(-c3ccccc3)c(Br)c2n1
Activity [1]: 40
Activity [2]: 3

Cc1nc(O)n2nc(-c3ccccc3)cc2n1
Activity (Bos taurus [4]): 4.7
Activity [1]: 1.9
Activity [2]: 0.5

CCc1nc(C)n2nc(-c3ccccc3)cc2n1
Activity [1]: 12
Activity [2]: 2.7

CCc1nc(C)nc2c(Br)c(-c3ccccc3)nn12
Activity [1]: 14
Activity [2]: 7

CCc1nc(CC)n2nc(-c3ccccc3)cc2n1
Activity (Bos taurus [4]): 12
Activity [1]: 20
Activity [2]: 7

CCSc1nc(SC)nc2c(Br)cnn12
Activity [1]: 13
Activity [3]: 2.6

CCc1nc(C)n2nccc2n1
Activity [1]: 2.4
Activity [2]: 0.5

CCOC(=O)c1cnn2c(CC)nc(C)nc12
Activity [1]: 0.7
Activity [2]: 1.2

CSc1nc(C)n2nccc2n1
Activity [1]: 1.6
Activity [3]: 0

CCCNc1nc(SC)nc2c(Br)cnn12
Activity [1]: 67
Activity [3]: 6.9

CCc1ncn2nc(-c3ccccc3)cc2n1
Activity (Bos taurus [4]): 97
Activity [1]: 14
Activity [2]: 0.5

Cc1nc(C)n2ncc(-c3ccccc3)c2n1
Activity (Bos taurus [4]): 40
Activity [1]: 25
Activity [2]: 3

CCN(CC)c1nc(SC)nc2c(Br)cnn12
Activity [1]: 26
Activity [3]: 6.2

CCc1nc(C)nc2c(Br)cnn12
Activity [1]: 2.5
Activity [2]: 1

COc1nc(SC)nc2ccnn12
Activity [1]: 0.6
Activity [3]: 0.5

CSc1nc(OC(C)C)n2ncc(Br)c2n1
Activity [1]: 1.5
Activity [3]: 4

CCCNc1ncnc2cc(-c3ccccc3)nn12
Activity [1]: 26
Activity [2]: 3.8

Cn1c(=O)c2nc[nH]c2n(C)c1=O [THEOPHYLLINE]
Ki [5]: 77 µM
IC50 ([5]; read-out: I50): 90 µM
IC50 [6]: 210 µM

Nc1ncnc2c1ncn2[C@@H]1O[C@@H]2COP(=O)(O)O[C@H]2[C@H]1O
Km (Bos taurus [7]): 0.63 µM
Km (Oryctolagus cuniculus): 0.56 µM
Km (Bos taurus [8]): 1.3 µM

CCc1nc(CC)n2nc(-c3ccccc3C)cc2n1
Activity (Bos taurus [4]): 42
Activity [1]: 15
Activity [2]: 16

Cc1nc(C)n2nccc2n1
Activity [1]: 1
Activity [2]: 0.9

CCCCNc1nc(SC)nc2c(Br)cnn12
Activity [9]: 18
Activity [1]: 160
Activity [3]: 12.5

CCN(CC)c1nc(SC)nc2ccnn12
Activity [9]: 12
Activity [1]: 19
Activity [3]: 12.2

Cc1cccc(-c2cnn3c(C)nc(C)nc23)c1
Activity [1]: 14
Activity [2]: 2

CSc1nc(S)n2ncc(Br)c2n1
Activity [1]: 1
Activity [3]: 0.68

CCc1nc(C)nc2c(-c3cccc(C)c3)cnn12
Activity [2]: 5

Cc1nc(-c2ccccc2)n2nc(-c3ccccc3)cc2n1
Activity [1]: 10

COc1nc(SC)nc2c(Br)cnn12
Activity [1]: 9
Activity [3]: 3.2

Cc1ncn2nc(-c3ccccc3)c(Br)c2n1
Activity [1]: 1.8
Activity [2]: 0.9

c1ccc(-c2cc3ncnc(N4CCCCC4)n3n2)cc1
Activity [1]: 29
Activity [2]: 11

CCN(CC)c1ncnc2c(Br)c(-c3ccccc3)nn12
Activity [1]: 185
Activity [2]: 40

CCCCNc1ncnc2cc(-c3ccccc3)nn12
Activity [1]: 13.5
Activity [2]: 2.5

CCSc1nc(SC)nc2ccnn12
Activity [1]: 8
Activity [3]: 3.2

CCc1nc(CC)n2nc(-c3ccccc3)c(Br)c2n1
Activity [1]: 9
Activity [2]: 2

CCCc1nc(C)nc2cc(-c3ccccc3)nn12
Activity [1]: 10
Activity [2]: 11

CCN(CC)c1ncnc2cc(-c3ccccc3)nn12
Activity (Bos taurus [4]): 146
Activity [1]: 143
Activity [2]: 57

Cc1cccc(-c2cnn3cnc(C)nc23)c1
Activity [1]: 1.5
Activity [2]: 0.4

CCNc1nc(SC)nc2c(Br)cnn12
Activity [9]: 17
Activity [1]: 40
Activity [3]: 8

CSc1ncnc2cc(-c3ccccc3)nn12
Activity [1]: 11
Activity [3]: 7.3

CCCOc1nc(SC)nc2c(Br)cnn12
Activity [1]: 2.7
Activity [3]: 0.7

CCc1nc(C)nc2c(C#N)cnn12
Activity [1]: 1.2
Activity [2]: 1.7

CCCc1nc(C)nc2c(Br)c(-c3ccccc3)nn12
Activity [1]: 8
Activity [2]: 2

CCc1nc(CC)n2nc(-c3ccc(OC)cc3)cc2n1
Activity [1]: 14
Activity [2]: 8

CCc1nc(C)nc2c(Cl)cnn12
Activity [1]: 1.8
Activity [2]: 0.8

Cc1nc(C)n2nc(-c3ccccc3)cc2n1
Activity (Bos taurus [4]): 19
Activity [1]: 22
Activity [2]: 3.5

CCCNc1nc(SC)nc2ccnn12
Activity [1]: 12
Activity [3]: 5.8
